# Reference: ChEMBL document CHEMBL3994624, “Antimalarial Pyrido[1,2-a]benzimidazoles: Lead Optimization, Parasite Life Cycle Stage Profile, Mechanistic Evaluation, Killing Kinetics, and in Vivo Oral Efficacy in a Mouse Model” (J Med Chem, 2017)
# Active and inactive are the calls of the source. The calls are words filed in the database; no cut-off is given here.
# Experiments:
# Plasmodium berghei [1] = assay: Antimalarial activity against GFP-fused Plasmodium berghei ANKA infected in mouse assessed as mouse mean survival days at 10 mg/kg, po administered once daily for 4 days; format: functional
# Outline: (§1)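 P. berghei-infected mice (n=3 per dose) dosed orally once daily on 4 consecutive days at 4, 24, 48 and 72 h after infection; compound in 90/10 Tween80/ethanol (v/v) diluted 10-fold with water. Read-outs were % parasitemia reduction, mean survival time in days and cure; mice with <40% parasitemia reduction euthanized on day 4.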
# Plasmodium berghei [2] = assay: Antimalarial activity against GFP-fused Plasmodium berghei ANKA infected in mouse assessed as reduction in parasitemia at 10 mg/kg, po administered once daily for 4 days by flow cytometry relative to control; format: functional; set-up: scale not given: the % may be the effect or the level left
# Outline: (§2)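 P. berghei-infected mice, 3 per group. Compound formulated in 90/10 Tween80/ethanol (v/v), diluted 10-fold with water, given orally once daily at 4, 24, 48 and 72 h post-infection. Outcomes: % parasitemia reduction versus untreated control, mean survival days, and cured/infected. Mice with <40% reduction euthanized on day 4.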
# [3] = Oral bioavailability in C57/Bl6 mouse at 10 mg/kg administered via gavage by LC-MS method; format: ADME, organism-based; details: in vivo
# Outline: (§3)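 Mice (n=3) given a single oral dose of 10 mg/kg as a suspension in […] HPMC; plasma sampled over 24 h. Parameters were estimated by nonlinear mixed-effects modelling with a two-compartment disposition model, first-order absorption and elimination.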
# [4] = Half life in C57/Bl6 mouse at 2.5 mg/kg, iv by LC-MS method; format: ADME, organism-based; details: in vivo
# Outline: (§4)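 Mice (n=3) given a single intravenous dose of 2.5 mg/kg in dimethylacetamide:polyethylene glycol:propylene glycol/ethanol (4:1) at 1:3:6; 24 h sampling. Parameters were fitted by nonlinear mixed-effects two-compartment model with first-order elimination.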
# Plasmodium berghei [5] = assay: Antimalarial activity against GFP-fused Plasmodium berghei ANKA infected in mouse assessed as protection against parasitemia at 3 mg/kg, po administered once daily for 4 days measured 30 days post infection by light microscopy; format: functional, organism-based; outline: as §2
# Plasmodium falciparum [6] = assay: Ratio of IC50 for chloroquine-sensitive Plasmodium falciparum NF54 early 2/3 stage gametocytes to IC50 for chloroquine-sensitive Plasmodium falciparum NF54 late 4/5 stage gametocytes; format: functional
# Outline: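 Early (stage II/III) and late (stage IV/V) gametocytes tested in parallel luciferase reporter assays; stage preference = EG IC50/LG IC50.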
# Plasmodium berghei [7] = assay: Antimalarial activity against GFP-fused Plasmodium berghei ANKA infected in mouse assessed as reduction in parasitemia at 30 mg/kg, po administered once daily for 4 days by flow cytometry relative to control; format: functional; set-up: scale not given: the % may be the effect or the level left; outline: as §2
# [8] = Clearance in C57/Bl6 mouse at 2.5 mg/kg, iv by LC-MS method; format: ADME, organism-based; details: in vivo; outline: as §4
# [9] = Metabolic stability in human liver microsomes assessed as compound remaining at 1 uM in presence of NADPH after 30 mins by LC-MS/MS analysis; format: ADME, microsome; details: read-out: Stability
# Outline: (§5)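 Mouse and human liver microsomes; % compound remaining after 30 min.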
# Plasmodium berghei [10] = assay: Antimalarial activity against GFP-fused Plasmodium berghei ANKA infected in mouse assessed as reduction in parasitemia at 50 mg/kg, po administered once daily for 4 days by flow cytometry relative to control; format: functional; set-up: scale not given: the % may be the effect or the level left; outline: as §2
# Plasmodium berghei [11] = assay: Antimalarial activity against GFP-fused Plasmodium berghei ANKA infected in mouse assessed as protection against parasitemia at 50 mg/kg, po administered once daily for 4 days measured 30 days post infection by light microscopy; format: functional, organism-based; outline: as §2
# [12] = Half life in C57/Bl6 mouse at 10 mg/kg, po administered via gavage by LC-MS method; format: ADME, organism-based; details: in vivo; outline: as §3
# Mus musculus [13] = assay: AUC (0 to infinity) in C57/Bl6 mouse at 10 mg/kg, po administered via gavage by LC-MS method; format: ADME, organism-based; set-up: dose 10 mg/kg, route oral, time infinity; details: in vivo; outline: as §3
# Plasmodium falciparum [14] = assay: Anti-plasmodial activity against chloroquine-sensitive Plasmodium falciparum NF54 late 4/5 stage gametocytes assessed as reduction in ATP levels after 24 hrs by BacTiter-Glo reagent based bioluminescence assay; format: functional; details: NF54, 24 h
# Plasmodium falciparum [15] = assay: Ratio of IC50 for chloroquine-sensitive Plasmodium falciparum NF54 after 24 hrs to IC50 for chloroquine-sensitive Plasmodium falciparum NF54 after 72 hrs; format: functional
# Plasmodium falciparum [16] = assay: Anti-plasmodial activity against multidrug resistant Plasmodium falciparum K1 by [3H]-hypoxanthine incorporation assay; format: functional
# Outline: (§6)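 P. falciparum asexual blood-stage growth inhibition by [3H]hypoxanthine incorporation; chloroquine and artesunate run as reference drugs in every experiment; IC50 given as mean of ≥2 independent experiments.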
# [17] = Metabolic stability in Balb/c mouse liver microsomes assessed as compound remaining at 1 uM in presence of NADPH after 30 mins by LC-MS/MS analysis; format: ADME, microsome; details: read-out: Stability; outline: as §5
# Plasmodium falciparum [18] = assay: Anti-plasmodial activity against chloroquine-sensitive Plasmodium falciparum NF54 by [3H]-hypoxanthine incorporation assay; format: functional; outline: as §6
# Plasmodium berghei [19] = assay: Antimalarial activity against GFP-fused Plasmodium berghei ANKA infected in mouse assessed as protection against parasitemia at 30 mg/kg, po administered once daily for 4 days measured 30 days post infection by light microscopy; format: functional, organism-based; outline: as §2
# Plasmodium berghei [20] = assay: Antimalarial activity against GFP-fused Plasmodium berghei ANKA infected in mouse assessed as mouse mean survival days at 50 mg/kg, po administered once daily for 4 days; format: functional; outline: as §1
# Plasmodium berghei [21] = assay: Antimalarial activity against GFP-fused Plasmodium berghei ANKA infected in mouse assessed as mouse mean survival days at 3 mg/kg, po administered once daily for 4 days; format: functional; outline: as §1
# Huh-7 = assay: Cytotoxicity against human HuH7 cells at 1 to 10 uM after 48 hrs by Alamarblue assay; format: cell-based; details: huh-7, 48 h
# Plasmodium berghei [22] = assay: Antimalarial activity against GFP-fused Plasmodium berghei ANKA infected in mouse assessed as reduction in parasitemia at 3 mg/kg, po administered once daily for 4 days by flow cytometry relative to control; format: functional; set-up: scale not given: the % may be the effect or the level left; outline: as §2
# [23] = Kinetic solubility of the compound in FaSSIF at pH 6.5 after 2 hrs by shake flask method; format: physicochemical; details: read-out: Kinetic_solubility
# [24] = Cmax in C57/Bl6 mouse at 10 mg/kg, po administered via gavage by LC-MS method; format: ADME, organism-based; set-up: dose 10 mg/kg, route oral; details: in vivo; outline: as §3
# [25] = Volume of distribution in C57/Bl6 mouse at 2.5 mg/kg, iv by LC-MS method; format: ADME, organism-based; details: in vivo; outline: as §4
# [26] = Tmax in C57/Bl6 mouse at 10 mg/kg, po administered via gavage by LC-MS method; format: ADME, organism-based; details: in vivo; outline: as §3
# Mus musculus [27] = assay: AUC (0 to infinity) in C57/Bl6 mouse at 2.5 mg/kg, iv by LC-MS method; format: ADME, organism-based; set-up: dose 2.5 mg/kg, time infinity, route intravenous; details: in vivo; outline: as §4
# Plasmodium berghei [28] = assay: Antimalarial activity against GFP-fused Plasmodium berghei ANKA infected in mouse assessed as protection against parasitemia at 10 mg/kg, po administered once daily for 4 days measured 30 days post infection by light microscopy; format: functional, organism-based; outline: as §2
# [29] = Selectivity index, ratio of IC50 for CHO cells to IC50 for chloroquine-sensitive Plasmodium falciparum NF54; format: toxicity; details: hamster, read-out: Ratio IC50
# Outline: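 Selectivity index = IC50 CHO / IC50 PfNF54.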
# CHO = assay: Cytotoxicity against CHO cells after by MTT assay; format: cell-based; details: Cricetulus griseus
# Plasmodium berghei [30] = assay: Antimalarial activity against GFP-fused Plasmodium berghei ANKA infected in mouse assessed as mouse mean survival days at 30 mg/kg, po administered once daily for 4 days; format: functional; outline: as §1
# Plasmodium berghei [31] = assay: Antimalarial activity against GFP-fused Plasmodium berghei ANKA infected in mouse assessed as protection against parasitemia at 25 mg/kg, po administered once daily for 4 days measured 30 days post infection by light microscopy; format: functional, organism-based
# Ferriprotoporphyrin IX [32] = assay: Inhibition of beta hematin formation in ring stage of chloroquine-sensitive Plasmodium falciparum NF54 assessed as decrease in haemozoin level after 36 hrs by UV-vis spectra analysis
# Outline: (§7)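 Synchronized ring-stage parasites treated with increasing drug concentrations, then cellular fractionation. Free haem and haemozoin quantified as iron (fg/cell) and compared with untreated control; significance by p-values; parasite survival overlaid.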
# Ferriprotoporphyrin IX [33] = assay: Inhibition of beta hematin formation in ring stage of chloroquine-sensitive Plasmodium falciparum NF54 assessed as increase in free heme level after 36 hrs by UV-vis spectra analysis; outline: as §7
# Plasmodium berghei [34] = assay: Antimalarial activity against GFP-fused Plasmodium berghei ANKA infected in mouse assessed as protection against parasitemia at 12.5 mg/kg, po administered once daily for 4 days measured 30 days post infection by light microscopy; format: functional, organism-based
# Plasmodium berghei [35] = assay: Antimalarial activity against GFP-fused Plasmodium berghei ANKA infected in mouse assessed as protection against parasitemia at 6 mg/kg, po administered once daily for 4 days measured 30 days post infection by light microscopy; format: functional, organism-based
smiles,measurement,setting,value
CCNCCNc1cc(-c2ccc(C(F)(F)F)cc2)c(C#N)c2nc3cc(Cl)c(Cl)cc3n12,MSD,Plasmodium berghei [1],18 days
same,Activity,Plasmodium berghei [2],99.6%
same,bioavailability,[3],< 15%
same,half-life,[4],900 min
same,Activity,Plasmodium berghei [5],inactive
same,Ratio IC50,Plasmodium falciparum [6],1.2
same,Activity,Plasmodium berghei [7],99.7%
same,clearance,[8],21 mL/min/kg
same,"remaining at 0.5 h, 1 µM",[9],95%
same,Activity,Plasmodium berghei [10],98%
same,Activity,Plasmodium berghei [11],Active
same,half-life,[12],900 min
same,AUC,Mus musculus [13],158 µM·min
same,IC50,Plasmodium falciparum [14],720 nM
same,Ratio IC50,Plasmodium falciparum [15],1.5 - 2
same,IC50,Plasmodium falciparum [16],20 nM
same,"remaining at 0.5 h, 1 µM",[17],81%
same,IC50,Plasmodium falciparum [18],20 nM
same,Activity,Plasmodium berghei [19],Active
same,MSD,Plasmodium berghei [20],30 days
same,MSD,Plasmodium berghei [21],17 days
same,Activity,Huh-7,Non-Toxic
same,Activity,Plasmodium berghei [22],99.5%
same,solubility kinetic at 2 h,[23],10 µM
same,Cmax,[24],70 nM
same,Vd,[25],26 L/kg
same,Tmax,[26],10 h
same,AUC,Mus musculus [27],256 µM·min
same,Activity,Plasmodium berghei [28],inactive
same,selectivity ratio,[29],188
same,IC50,CHO,3.39 µM
same,MSD,Plasmodium berghei [30],30 days
CCNCCNc1cc(-c2ccc(C(F)(F)F)cc2)c(C#N)c2nc3ccccc3n12,Activity,Plasmodium berghei [5],inactive
same,Activity,Plasmodium berghei [31],inactive
same,Activity,Plasmodium berghei [11],inactive
same,inhibition,Ferriprotoporphyrin IX [32],Dose-dependent effect
same,inhibition,Ferriprotoporphyrin IX [33],Dose-dependent effect
same,Activity,Plasmodium berghei [34],inactive
same,Activity,Plasmodium berghei [35],inactive
